ChEMBL document CHEMBL1649557 (Antimicrob Agents Chemother, 2009)
In brackets after ≈: the same amount, converted by molar mass. Values belong to the molecule of their own block, whether it stands above or below them.

Experiments:
Staphylococcus aureus [1] = assay: Antibacterial activity against methicillin-susceptible and beta-lactamase-producing Staphylococcus aureus Type A TX01117 using 5x10^5 CFU/ml standard inoculum after 24 hrs by CLSI broth microdilution method; format: functional; conditions: Type A TX01117, 24 h
Staphylococcus aureus [2] = assay: Antibacterial activity against methicillin-susceptible and beta-lactamase-producing Staphylococcus aureus Type C using 5x10^5 CFU/ml standard inoculum after 24 hrs by CLSI broth microdilution method; format: functional
Staphylococcus aureus [3] = assay: Antibacterial activity against methicillin-susceptible and beta-lactamase-producing Staphylococcus aureus Type C using 5x10^7 CFU/ml high inoculum after 24 hrs by CLSI broth microdilution method; format: functional
Staphylococcus aureus [4] = assay: Antibacterial activity against methicillin-susceptible and beta-lactamase-producing Staphylococcus aureus Type B using 5x10^7 CFU/ml high inoculum after 24 hrs by CLSI broth microdilution method; format: functional
Staphylococcus aureus [5] = assay: Antibacterial activity against methicillin-susceptible and beta-lactamase-negative Staphylococcus aureus ATCC 25923 using 5x10^5 CFU/ml standard inoculum after 24 hrs by CLSI broth microdilution method; format: functional; conditions: ATCC 25923, 24 h
Staphylococcus aureus [6] = assay: Antibacterial activity against methicillin-susceptible and beta-lactamase-producing Staphylococcus aureus Type B using 5x10^5 CFU/ml standard inoculum after 24 hrs by CLSI broth microdilution method; format: functional
Staphylococcus aureus [7] = assay: Antibacterial activity against methicillin-susceptible and beta-lactamase-negative Staphylococcus aureus ATCC 25923 using 5x10^7 CFU/ml high inoculum after 24 hrs by CLSI broth microdilution method; format: functional; conditions: ATCC 25923, 24 h
Staphylococcus aureus [8] = assay: Antibacterial activity against methicillin-susceptible and beta-lactamase-producing Staphylococcus aureus Type A TX01117 using 5x10^7 CFU/ml high inoculum after 24 hrs by CLSI broth microdilution method; format: functional; conditions: Type A TX01117, 24 h
Staphylococcus aureus [9] = assay: Antibacterial activity against methicillin-susceptible and beta-lactamase-negative Staphylococcus aureus using 5x10^5 CFU/ml standard inoculum after 24 hrs by CLSI broth microdilution method
Staphylococcus aureus [10] = assay: Antibacterial activity against methicillin-susceptible Staphylococcus aureus using 5x10^5 CFU/ml standard inoculum assessed as bacterial growth inhibition at >= 128 ug/ml; format: functional; design: scale not given: the % may be the effect or the level left
In short: (§1)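 98 MSSA clinical isolates from skin/soft tissue infection, hospital-acquired pneumonia, endocarditis and haemodialysis bacteraemia; testers were blinded to clinical data. Broth microdilution in cation-adjusted Mueller-Hinton II broth per CLSI, with inocula of ~5×10^4, 5×10^5, 5×10^6 or 5×10^7 CFU/ml. Inocula were set by optical density and spot-checked by CFU counts. Plates were read at 24 h. Values are the percentage of strains inhibited at each concentration.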

Staphylococcus aureus [11] = assay: Antibacterial activity against methicillin-susceptible Staphylococcus aureus using 5x10^4 CFU/ml low inoculum assessed as bacterial growth inhibition at <= […] ug/ml; format: functional; design: scale not given: the % may be the effect or the level left
Staphylococcus aureus [12] = assay: Antibacterial activity against methicillin-susceptible Staphylococcus aureus using 5x10^5 CFU/ml standard inoculum assessed as bacterial growth inhibition at 16 ug/ml; format: functional; design: scale not given: the % may be the effect or the level left; in short: as §1
Staphylococcus aureus [13] = assay: Antibacterial activity against methicillin-susceptible Staphylococcus aureus using 5x10^6 CFU/ml intermediate inoculum assessed as bacterial growth inhibition at 2 ug/ml; format: functional; design: scale not given: the % may be the effect or the level left; in short: as §1
Staphylococcus aureus [14] = assay: Antibacterial activity against methicillin-susceptible Staphylococcus aureus using 5x10^5 CFU/ml standard inoculum assessed as bacterial growth inhibition at 8 ug/ml; format: functional; design: scale not given: the % may be the effect or the level left; in short: as §1
[15] = Drug level in human serum at 1 g, iv after 4 hrs; format: ADME, organism-based; conditions: read-out: Drug uptake
Staphylococcus aureus [16] = assay: Antibacterial activity against methicillin-susceptible Staphylococcus aureus using 5x10^7 CFU/ml high inoculum assessed as bacterial growth inhibition at 16 ug/ml; format: functional; design: scale not given: the % may be the effect or the level left; in short: as §1
Staphylococcus aureus [17] = assay: Antibacterial activity against methicillin-susceptible Staphylococcus aureus using 5x10^7 CFU/ml high inoculum assessed as bacterial growth inhibition at <= […] ug/ml; format: functional; design: scale not given: the % may be the effect or the level left
Staphylococcus aureus [18] = assay: Antibacterial activity against methicillin-susceptible Staphylococcus aureus using 5x10^7 CFU/ml high inoculum assessed as bacterial growth inhibition at 8 ug/ml; format: functional; design: scale not given: the % may be the effect or the level left; in short: as §1
Staphylococcus aureus [19] = assay: Antibacterial activity against methicillin-susceptible Staphylococcus aureus using 5x10^7 CFU/ml high inoculum assessed as bacterial growth inhibition at 32 ug/ml; format: functional; design: scale not given: the % may be the effect or the level left; in short: as §1
Staphylococcus aureus [20] = assay: Antibacterial activity against methicillin-susceptible Staphylococcus aureus using 5x10^5 CFU/ml standard inoculum assessed as bacterial growth inhibition at 2 ug/ml; format: functional; design: scale not given: the % may be the effect or the level left; in short: as §1
Staphylococcus aureus [21] = assay: Antibacterial activity against methicillin-susceptible Staphylococcus aureus using 5x10^4 CFU/ml low inoculum assessed as bacterial growth inhibition at 16 ug/ml; format: functional; design: scale not given: the % may be the effect or the level left; in short: as §1
[22] = Drug level in bone of methicillin-susceptible Staphylococcus aureus infected human after 60 mins; format: ADME, tissue-based, Bone element; conditions: read-out: Drug uptake
Staphylococcus aureus [23] = assay: Antibacterial activity against methicillin-susceptible Staphylococcus aureus using 5x10^6 CFU/ml intermediate inoculum assessed as bacterial growth inhibition at 4 ug/ml; format: functional; design: scale not given: the % may be the effect or the level left; in short: as §1
Staphylococcus aureus [24] = assay: Antibacterial activity against methicillin-susceptible Staphylococcus aureus using 5x10^7 CFU/ml high inoculum assessed as bacterial growth inhibition at >= 128 ug/ml; format: functional; design: scale not given: the % may be the effect or the level left; in short: as §1
Staphylococcus aureus [25] = assay: Antibacterial activity against methicillin-susceptible Staphylococcus aureus using 5x10^5 CFU/ml standard inoculum assessed as bacterial growth inhibition at 32 ug/ml; format: functional; design: scale not given: the % may be the effect or the level left; in short: as §1
Staphylococcus aureus [26] = assay: Antibacterial activity against methicillin-susceptible Staphylococcus aureus using 5x10^6 CFU/ml intermediate inoculum assessed as bacterial growth inhibition at 8 ug/ml; format: functional; design: scale not given: the % may be the effect or the level left; in short: as §1
Staphylococcus aureus [27] = assay: Antibacterial activity against methicillin-susceptible Staphylococcus aureus using 5x10^4 CFU/ml low inoculum assessed as bacterial growth inhibition at 2 ug/ml; format: functional; design: scale not given: the % may be the effect or the level left; in short: as §1
Staphylococcus aureus [28] = assay: Antibacterial activity against methicillin-susceptible Staphylococcus aureus using 5x10^4 CFU/ml low inoculum assessed as bacterial growth inhibition at 32 ug/ml; format: functional; design: scale not given: the % may be the effect or the level left; in short: as §1
Staphylococcus aureus [29] = assay: Antibacterial activity against methicillin-susceptible Staphylococcus aureus using 5x10^4 CFU/ml low inoculum assessed as bacterial growth inhibition at 4 ug/ml; format: functional; design: scale not given: the % may be the effect or the level left; in short: as §1
Staphylococcus aureus [30] = assay: Antibacterial activity against methicillin-susceptible Staphylococcus aureus using 5x10^4 CFU/ml low inoculum assessed as bacterial growth inhibition at 8 ug/ml; format: functional; design: scale not given: the % may be the effect or the level left; in short: as §1
Staphylococcus aureus [31] = assay: Antibacterial activity against methicillin-susceptible Staphylococcus aureus using 5x10^6 CFU/ml intermediate inoculum assessed as bacterial growth inhibition at 32 ug/ml; format: functional; design: scale not given: the % may be the effect or the level left; in short: as §1
Staphylococcus aureus [32] = assay: Antibacterial activity against methicillin-susceptible Staphylococcus aureus using 5x10^5 CFU/ml standard inoculum assessed as bacterial growth inhibition at 4 ug/ml; format: functional; design: scale not given: the % may be the effect or the level left; in short: as §1
Staphylococcus aureus [33] = assay: Antibacterial activity against methicillin-susceptible Staphylococcus aureus using 5x10^4 CFU/ml low inoculum assessed as bacterial growth inhibition at >= 128 ug/ml; format: functional; design: scale not given: the % may be the effect or the level left; in short: as §1
Staphylococcus aureus [34] = assay: Antibacterial activity against methicillin-susceptible Staphylococcus aureus using 5x10^6 CFU/ml intermediate inoculum assessed as bacterial growth inhibition at 16 ug/ml; format: functional; design: scale not given: the % may be the effect or the level left; in short: as §1
Staphylococcus aureus [35] = assay: Antibacterial activity against methicillin-susceptible Staphylococcus aureus using 5x10^6 CFU/ml intermediate inoculum assessed as bacterial growth inhibition at 64 ug/ml; format: functional; design: scale not given: the % may be the effect or the level left; in short: as §1
Staphylococcus aureus [36] = assay: Antibacterial activity against methicillin-susceptible Staphylococcus aureus using 5x10^7 CFU/ml high inoculum assessed as bacterial growth inhibition at 2 ug/ml; format: functional; design: scale not given: the % may be the effect or the level left; in short: as §1
Staphylococcus aureus [37] = assay: Antibacterial activity against methicillin-susceptible Staphylococcus aureus using 5x10^7 CFU/ml high inoculum assessed as bacterial growth inhibition at 4 ug/ml; format: functional; design: scale not given: the % may be the effect or the level left; in short: as §1
Staphylococcus aureus [38] = assay: Antibacterial activity against methicillin-susceptible Staphylococcus aureus using 5x10^5 CFU/ml standard inoculum assessed as bacterial growth inhibition at <= […] ug/ml; format: functional; design: scale not given: the % may be the effect or the level left
Staphylococcus aureus [39] = assay: Antibacterial activity against methicillin-susceptible Staphylococcus aureus using 5x10^6 CFU/ml intermediate inoculum assessed as bacterial growth inhibition at <= […] ug/ml; format: functional; design: scale not given: the % may be the effect or the level left
Staphylococcus aureus [40] = assay: Antibacterial activity against methicillin-susceptible Staphylococcus aureus using 5x10^5 CFU/ml standard inoculum assessed as bacterial growth inhibition at 64 ug/ml; format: functional; design: scale not given: the % may be the effect or the level left; in short: as §1
Staphylococcus aureus [41] = assay: Antibacterial activity against methicillin-susceptible Staphylococcus aureus using 5x10^4 CFU/ml low inoculum assessed as bacterial growth inhibition at 64 ug/ml; format: functional; design: scale not given: the % may be the effect or the level left; in short: as §1
Staphylococcus aureus [42] = assay: Antibacterial activity against methicillin-susceptible Staphylococcus aureus using 5x10^7 CFU/ml high inoculum assessed as bacterial growth inhibition at 64 ug/ml; format: functional; design: scale not given: the % may be the effect or the level left; in short: as §1
Staphylococcus aureus [43] = assay: Antibacterial activity against methicillin-susceptible Staphylococcus aureus using 5x10^6 CFU/ml intermediate inoculum assessed as bacterial growth inhibition at >= 128 ug/ml; format: functional; design: scale not given: the % may be the effect or the level left; in short: as §1

MIC (Staphylococcus aureus [1]): 0.5 µg/mL (≈ 1.08 µM)
MIC50 (Staphylococcus aureus [1]): 1 µg/mL (≈ 2.16 µM)
MIC90 (Staphylococcus aureus [1]): 2 µg/mL (≈ 4.32 µM)
MIC50 (Staphylococcus aureus [2]): 2 µg/mL (≈ 4.32 µM)
MIC90 (Staphylococcus aureus [2]): 4 µg/mL (≈ 8.65 µM)
MIC (Staphylococcus aureus [3]): 32 µg/mL (≈ 69.2 µM)
MIC50 (Staphylococcus aureus [3]): 16 µg/mL (≈ 34.6 µM)
MIC90 (Staphylococcus aureus [3]): 32 µg/mL (≈ 69.2 µM)
MIC (Staphylococcus aureus [4]): 13.6 µg/mL (≈ 29.4 µM)
MIC50 (Staphylococcus aureus [4]): 8 µg/mL (≈ 17.3 µM)
MIC90 (Staphylococcus aureus [4]): 64 µg/mL (≈ 138 µM)
MIC (Staphylococcus aureus [5]): 0.6 µg/mL (≈ 1.3 µM)
MIC90 (Staphylococcus aureus [5]): 1 µg/mL (≈ 2.16 µM)
MIC (Staphylococcus aureus [6]): 1.3 µg/mL (≈ 2.81 µM)
MIC50 (Staphylococcus aureus [6]): 1 µg/mL (≈ 2.16 µM)
MIC90 (Staphylococcus aureus [6]): 4 µg/mL (≈ 8.65 µM)
MIC (Staphylococcus aureus [7]): 0.4 µg/mL (≈ 0.865 µM)
MIC50 (Staphylococcus aureus [7]): 1 µg/mL (≈ 2.16 µM)
MIC90 (Staphylococcus aureus [7]): 1 µg/mL (≈ 2.16 µM)
MIC (Staphylococcus aureus [8]): 8 µg/mL (≈ 17.3 µM)
MIC50 (Staphylococcus aureus [8]): 4 µg/mL (≈ 8.65 µM)
MIC90 (Staphylococcus aureus [8]): 32 µg/mL (≈ 69.2 µM)
MIC50 (Staphylococcus aureus [9]): 1 µg/mL (≈ 2.16 µM)
Compound: Cn1nnnc1SCC1=C(C(=O)O)N2C(=O)[C@@H](NC(=O)[C@H](O)c3ccccc3)[C@H]2SC1 [CEFAMANDOLE]

concentration at 4 h [15]: 17000 ng/mL
concentration at 1 h [22]: 6900 ng/mL
Compound: Cc1nnc(SCC2=C(C(=O)O)N3C(=O)[C@@H](NC(=O)Cn4cnnn4)[C@H]3SC2)s1 [CEFAZOLIN]
Activity (Staphylococcus aureus [10]): 0%
Activity (Staphylococcus aureus [11]): 100%
Activity (Staphylococcus aureus [12]): 0%
Activity (Staphylococcus aureus [13]): 50%
Activity (Staphylococcus aureus [14]): 0%
Activity (Staphylococcus aureus [16]): 5%
Activity (Staphylococcus aureus [17]): 23%
Activity (Staphylococcus aureus [18]): 24%
Activity (Staphylococcus aureus [19]): 9%
Activity (Staphylococcus aureus [20]): 5%
Activity (Staphylococcus aureus [21]): 0%
Activity (Staphylococcus aureus [23]): 8%
Activity (Staphylococcus aureus [24]): 2%
Activity (Staphylococcus aureus [25]): 0%
Activity (Staphylococcus aureus [26]): 2%
Activity (Staphylococcus aureus [27]): 0%
Activity (Staphylococcus aureus [28]): 0%
Activity (Staphylococcus aureus [29]): 0%
Activity (Staphylococcus aureus [30]): 0%
Activity (Staphylococcus aureus [31]): 1%
Activity (Staphylococcus aureus [32]): 6%
Activity (Staphylococcus aureus [33]): 0%
Activity (Staphylococcus aureus [34]): 2%
Activity (Staphylococcus aureus [35]): 3%
Activity (Staphylococcus aureus [36]): 12%
Activity (Staphylococcus aureus [37]): 20%
Activity (Staphylococcus aureus [38]): 89%
Activity (Staphylococcus aureus [39]): 33%
Activity (Staphylococcus aureus [40]): 0%
Activity (Staphylococcus aureus [41]): 0%
Activity (Staphylococcus aureus [42]): 3%
Activity (Staphylococcus aureus [43]): 0%
